Results reported in ChEMBL document CHEMBL4811244, “Design and synthesis of 1H-pyrazolo[3,4-b]pyridines targeting mitogen-activated protein kinase kinase 4 (MKK4) - A promising target for liver regeneration” (Eur J Med Chem, 2021).

How the values were obtained:
[1] = molecular target: T1, Dual specificity mitogen-activated protein kinase kinase 7 (Homo sapiens, UniProt O14733); test: Binding affinity to wild-type human full length MKK7 (M1 to R419 residues) expressed in mammalian expression system by Kinomescan method
T1 sequence (O14733 whole entry): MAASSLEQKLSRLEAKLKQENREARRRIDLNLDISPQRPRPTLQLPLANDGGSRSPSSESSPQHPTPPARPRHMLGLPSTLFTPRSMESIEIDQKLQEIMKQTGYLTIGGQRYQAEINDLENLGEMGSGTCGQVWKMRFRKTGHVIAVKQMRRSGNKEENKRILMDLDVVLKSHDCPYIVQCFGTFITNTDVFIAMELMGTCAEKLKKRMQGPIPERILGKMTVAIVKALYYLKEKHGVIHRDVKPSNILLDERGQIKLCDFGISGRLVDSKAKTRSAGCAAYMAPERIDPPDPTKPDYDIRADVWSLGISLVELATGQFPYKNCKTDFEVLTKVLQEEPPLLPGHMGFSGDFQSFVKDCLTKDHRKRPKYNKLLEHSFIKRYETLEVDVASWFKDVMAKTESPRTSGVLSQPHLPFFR
In short: (§1)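 Dissociation constants (Kd, nM) were determined by KINOMEscan competition-binding assay, in duplicate.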

[2] = molecular target: T2, Mitogen-activated protein kinase kinase kinase 20 (Homo sapiens, UniProt Q9NYL2); test: Binding affinity to wild-type human partial length ZAK (M1 to L331 residues) expressed in bacterial expression system assessed as residual binding level at 100 nM by Kinomescan method relative to control
Target sequence in this assay (Q9NYL2 2-800 limits assumed): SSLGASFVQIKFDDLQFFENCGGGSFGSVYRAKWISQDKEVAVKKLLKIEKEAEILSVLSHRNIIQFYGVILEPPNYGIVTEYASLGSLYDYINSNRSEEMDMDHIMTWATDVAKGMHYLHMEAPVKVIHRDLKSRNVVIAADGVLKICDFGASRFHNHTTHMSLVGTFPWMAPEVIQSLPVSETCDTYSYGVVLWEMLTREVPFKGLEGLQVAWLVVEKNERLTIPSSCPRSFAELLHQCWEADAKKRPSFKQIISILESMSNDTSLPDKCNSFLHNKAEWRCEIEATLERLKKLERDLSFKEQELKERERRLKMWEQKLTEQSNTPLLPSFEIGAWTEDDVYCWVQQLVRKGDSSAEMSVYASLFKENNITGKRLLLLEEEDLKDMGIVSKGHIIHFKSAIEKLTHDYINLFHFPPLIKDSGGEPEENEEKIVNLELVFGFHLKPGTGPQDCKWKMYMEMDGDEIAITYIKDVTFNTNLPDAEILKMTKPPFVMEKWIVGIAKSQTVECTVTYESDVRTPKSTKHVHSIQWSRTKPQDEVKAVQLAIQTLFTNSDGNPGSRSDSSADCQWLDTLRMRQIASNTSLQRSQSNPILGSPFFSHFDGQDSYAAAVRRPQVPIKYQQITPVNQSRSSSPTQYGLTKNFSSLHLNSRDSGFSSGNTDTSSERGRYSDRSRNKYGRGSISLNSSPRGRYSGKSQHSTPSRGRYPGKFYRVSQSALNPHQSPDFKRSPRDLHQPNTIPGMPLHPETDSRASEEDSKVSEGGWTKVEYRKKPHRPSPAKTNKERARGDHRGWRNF

[3] = molecular target: T3, Mitogen-activated protein kinase kinase kinase kinase 5 (Homo sapiens, UniProt Q9Y4K4); test: Binding affinity to wild-type human partial length MAP4K5 (M1 to P297 residues) expressed in bacterial expression system assessed as residual binding level at 100 nM by Kinomescan method relative to control
Target sequence in this assay (Q9Y4K4 whole entry, looked up, the tested form may be a part): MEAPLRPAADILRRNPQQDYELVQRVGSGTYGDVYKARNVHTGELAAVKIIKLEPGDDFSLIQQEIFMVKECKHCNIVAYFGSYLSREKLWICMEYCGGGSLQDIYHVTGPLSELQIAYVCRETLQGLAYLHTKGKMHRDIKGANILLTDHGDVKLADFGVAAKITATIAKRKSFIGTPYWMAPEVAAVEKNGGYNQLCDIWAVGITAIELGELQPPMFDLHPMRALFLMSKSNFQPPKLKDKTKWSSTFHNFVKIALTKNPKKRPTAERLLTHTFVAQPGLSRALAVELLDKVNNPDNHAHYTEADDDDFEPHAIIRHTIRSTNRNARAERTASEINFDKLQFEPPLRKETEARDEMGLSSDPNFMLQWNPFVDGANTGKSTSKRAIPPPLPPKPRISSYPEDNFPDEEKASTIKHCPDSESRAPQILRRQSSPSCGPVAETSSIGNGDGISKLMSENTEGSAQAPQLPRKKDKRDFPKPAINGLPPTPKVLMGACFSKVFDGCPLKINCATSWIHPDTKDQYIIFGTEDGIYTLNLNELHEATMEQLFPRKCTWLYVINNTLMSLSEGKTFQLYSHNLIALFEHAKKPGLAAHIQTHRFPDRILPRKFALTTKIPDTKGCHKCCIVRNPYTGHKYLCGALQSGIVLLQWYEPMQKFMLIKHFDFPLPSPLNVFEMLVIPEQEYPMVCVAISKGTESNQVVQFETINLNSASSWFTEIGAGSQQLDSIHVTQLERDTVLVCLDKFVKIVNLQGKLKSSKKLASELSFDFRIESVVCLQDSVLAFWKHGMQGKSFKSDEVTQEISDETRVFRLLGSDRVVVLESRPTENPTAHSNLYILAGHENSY

[4] = molecular target: Serine/threonine-protein kinase B-raf (Homo sapiens, UniProt P15056); test: Binding affinity to wild-type human partial length BRAF (S429 to E741 residues) expressed in mammalian expression system by Kinomescan method
Chain of Serine/threonine-protein kinase B-raf (P15056 whole entry, the tested form may be a part): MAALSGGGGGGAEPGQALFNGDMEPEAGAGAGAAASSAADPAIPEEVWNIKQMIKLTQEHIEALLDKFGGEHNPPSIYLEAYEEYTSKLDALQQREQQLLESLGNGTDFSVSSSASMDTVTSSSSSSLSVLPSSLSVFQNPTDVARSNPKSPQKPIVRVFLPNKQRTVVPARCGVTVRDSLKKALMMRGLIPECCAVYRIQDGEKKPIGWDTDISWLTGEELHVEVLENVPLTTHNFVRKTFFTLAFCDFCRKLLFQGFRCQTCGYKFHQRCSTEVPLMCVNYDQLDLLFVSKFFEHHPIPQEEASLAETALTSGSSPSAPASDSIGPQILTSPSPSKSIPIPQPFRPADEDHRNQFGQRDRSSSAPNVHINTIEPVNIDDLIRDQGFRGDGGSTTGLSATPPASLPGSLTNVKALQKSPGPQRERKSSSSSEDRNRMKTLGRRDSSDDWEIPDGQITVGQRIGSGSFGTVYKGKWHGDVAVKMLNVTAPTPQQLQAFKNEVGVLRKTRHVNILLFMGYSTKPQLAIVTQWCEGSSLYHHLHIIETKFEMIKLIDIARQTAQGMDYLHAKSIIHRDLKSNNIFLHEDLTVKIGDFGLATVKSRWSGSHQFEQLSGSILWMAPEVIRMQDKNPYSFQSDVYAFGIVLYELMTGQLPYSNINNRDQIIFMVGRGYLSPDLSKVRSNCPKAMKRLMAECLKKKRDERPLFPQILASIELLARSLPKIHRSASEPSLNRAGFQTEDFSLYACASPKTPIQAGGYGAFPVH

[5] = molecular target: T3, Mitogen-activated protein kinase kinase kinase kinase 5; test: Binding affinity to wild-type human partial length MAP4K5 (M1 to P297 residues) expressed in bacterial expression system by Kinomescan method; in short: as §1
Target sequence in this assay (Q9Y4K4 whole entry, the tested form may be a part): as the sequence (Q9Y4K4 whole entry, looked up, the tested form may be a part) above

[6] = molecular target: T4, Dual specificity mitogen-activated protein kinase kinase 7 (Homo sapiens) (UniProt O14733); test: Binding affinity to wild-type human full length MKK7 (M1 to R419 residues) expressed in mammalian expression system assessed as residual binding level at 100 nM by Kinomescan method relative to control
T4 sequence (whole entry): T1 sequence (O14733 whole entry)

[7] = molecular target: Mitogen-activated protein kinase 8 (Homo sapiens, UniProt P45983); test: Binding affinity to wild-type human full length JNK1 (M1 to Q384 residues) expressed in mammalian expression system by Kinomescan method
Chain of Mitogen-activated protein kinase 8 (P45983 whole entry, the tested form may be a part): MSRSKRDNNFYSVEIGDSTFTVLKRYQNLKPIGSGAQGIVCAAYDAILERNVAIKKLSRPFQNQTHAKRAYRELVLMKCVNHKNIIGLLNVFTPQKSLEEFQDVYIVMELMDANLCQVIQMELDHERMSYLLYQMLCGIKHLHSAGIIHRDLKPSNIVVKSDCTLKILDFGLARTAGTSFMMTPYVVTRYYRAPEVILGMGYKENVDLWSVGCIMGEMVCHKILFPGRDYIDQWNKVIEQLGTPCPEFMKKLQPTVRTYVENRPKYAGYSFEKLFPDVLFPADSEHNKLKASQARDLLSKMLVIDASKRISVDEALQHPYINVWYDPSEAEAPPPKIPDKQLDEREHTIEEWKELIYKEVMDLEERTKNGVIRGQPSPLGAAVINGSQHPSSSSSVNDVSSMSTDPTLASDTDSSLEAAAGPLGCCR

[8] = molecular target: T2, Mitogen-activated protein kinase kinase kinase 20; test: Binding affinity to wild-type human partial length ZAK (M1 to L331 residues) expressed in bacterial expression system by Kinomescan method; in short: as §1
Target sequence in this assay (Q9NYL2 whole entry, the tested form may be a part): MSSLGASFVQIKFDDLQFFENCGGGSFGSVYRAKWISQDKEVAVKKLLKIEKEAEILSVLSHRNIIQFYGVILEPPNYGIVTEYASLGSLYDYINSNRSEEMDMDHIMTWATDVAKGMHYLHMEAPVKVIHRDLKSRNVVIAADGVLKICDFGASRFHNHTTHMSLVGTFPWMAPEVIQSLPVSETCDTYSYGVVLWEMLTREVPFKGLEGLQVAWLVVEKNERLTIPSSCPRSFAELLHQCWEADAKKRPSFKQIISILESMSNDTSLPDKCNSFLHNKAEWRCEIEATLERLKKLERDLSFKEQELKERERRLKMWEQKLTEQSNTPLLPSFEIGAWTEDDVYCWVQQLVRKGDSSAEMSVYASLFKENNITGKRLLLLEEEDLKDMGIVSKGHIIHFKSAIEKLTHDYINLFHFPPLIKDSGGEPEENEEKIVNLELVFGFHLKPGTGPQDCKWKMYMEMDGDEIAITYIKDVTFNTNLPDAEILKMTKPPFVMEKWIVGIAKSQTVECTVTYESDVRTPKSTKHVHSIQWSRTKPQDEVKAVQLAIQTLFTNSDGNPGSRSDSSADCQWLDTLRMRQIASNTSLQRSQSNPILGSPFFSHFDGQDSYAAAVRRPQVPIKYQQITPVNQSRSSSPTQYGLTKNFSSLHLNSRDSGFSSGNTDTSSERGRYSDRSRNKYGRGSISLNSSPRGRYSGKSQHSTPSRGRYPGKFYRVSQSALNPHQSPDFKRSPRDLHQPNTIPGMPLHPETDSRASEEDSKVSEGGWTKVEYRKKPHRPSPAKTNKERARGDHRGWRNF

Kd [1]: 5000 nM
Activity [2]: 1.8%
Activity [3]: 1.4%
Kd [4]: 610 nM
Kd [5]: 5.8 nM
Activity [6]: 100%
Kd [7]: 140 nM
Kd [8]: 9.5 nM
Structure (SMILES): Nc1ccc(-c2cnc3[nH]nc(C(=O)c4c(F)ccc(NS(=O)(=O)Cc5ccccc5)c4F)c3c2)cc1
